# A selection: hits, their analogues and other compounds. The true share with any hit is near 0.93%.
# HEK293 NFkB inh – inhibitors of the PMA/ionomycin-induced NF-kB reporter in HEK293 cells; HEK-293 NF-kB luciferase reporter, luminescence; inhibition, % at 3 µM; hit rate 0.21% among 62,000; AID 465;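 active = inhibition above the mean of all tested compounds plus 3 SD, cut at about 40% in these data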;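 also: 0% = stimulated DMSO wells and 100% = 10 µM reference inhibitor 5653914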
#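 Reagent: PMA plus ionomycin mix as NF-kB-activating stimulus. Assay system: NF-kB luciferase reporter HEK-293 cells. Technique: luminescence from luciferase substrate reagent. Incubation: 1 h compound pre-incubation, 16 h PMA/ionomycin at 37 °C. Benchmarks: DMSO only as uninhibited control, 10 µM reference inhibitor as full inhibition. Repeats: tested once.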
# JNK3 inh – inhibitors of human JNK3 kinase; P53779; purified JNK3 kinase activity, HTS; inhibition, % at 8 µM; hit rate 0.61% among 60,000; AID 746; in the data active = inhibition above about 17%;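 also: 0% = DMSO and 100% = reference inhibitor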
# MMP-13 inhibitor – MMP13 (human) collagenase inhibition; P45452; MMP-13 fTHP FRET cleavage, Mca fluorescence; inhibition, % at 4 µM; hit rate 0.07% among 65,000; AID 570;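 active = inhibition above the mean of compound-free control plate wells plus 3 SD, cut at about 14% in these data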;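 also: 0% = DMSO wells and 100% = wells with reference MMP-13 inhibitor after basal subtraction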
# HePTP inhibitor – blocks human HePTP tyrosine phosphatase. recombinant HePTP phosphatase activity, OD absorbance. inhibition, % at 20 µM. hit rate 0.64% among 110,000. AID 521; in the data active = inhibition above about 50%;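 also: plate controls were vehicle for no effect and reference inhibitor for full effect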
# Target sequence (P35236 whole entry, looked up): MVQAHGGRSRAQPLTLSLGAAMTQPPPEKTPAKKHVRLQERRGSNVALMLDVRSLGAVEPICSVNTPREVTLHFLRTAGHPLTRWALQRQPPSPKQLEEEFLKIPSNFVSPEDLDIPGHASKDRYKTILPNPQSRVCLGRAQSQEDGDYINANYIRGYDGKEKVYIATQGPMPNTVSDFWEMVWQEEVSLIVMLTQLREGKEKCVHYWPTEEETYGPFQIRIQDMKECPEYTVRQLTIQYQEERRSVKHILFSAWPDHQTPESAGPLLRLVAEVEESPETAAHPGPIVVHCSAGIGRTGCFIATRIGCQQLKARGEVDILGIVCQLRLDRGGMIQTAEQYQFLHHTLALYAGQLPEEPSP
# Active calls of the source: *; / = no result shown.
SMILES,HEK293 NFkB inh,JNK3 inh,MMP-13 inhibitor,HePTP inhibitor
O=C(O)CCC(NS(=O)(=O)c1ccc(-c2ccccc2)cc1)C(=O)O (centres undefined),22,/,50*,-4
COc1ccc(Cn2c(SC)nc(O)cc2=O)cc1,/,/,/,3
O=C1NC(=O)N(c2ccccc2)C(=O)/C1=C\c1ccc(Br)o1,/,/,/,69*
CC(C)n1nc(C(=O)OCC(=O)N(C)C2CCS(=O)(=O)C2)c2ccccc2c1=O (centres undefined),13,21*,-1,9
CC1CCc2nc(N)c(C#N)c(-c3ccncc3)c2C1 (centres undefined),16,17*,-13,6
CC(C)Oc1ccc(C(=O)Nc2nc3ccccc3s2)cc1,/,/,/,96*
CC(C)(C)C1(C)OC(O)(C(F)(F)C(F)F)CC1=O (centres undefined),/,/,/,104*
Cc1ccccc1N(C=O)C(=O)C1C(C)C2C=CC1C21CC1 (centres undefined),/,/,/,105*
O=C1NN(c2cccc(Cl)c2)C(=O)/C1=C\c1ccc(-c2cccc(C(=O)O)c2)o1,/,/,/,102*
O=C(NCc1nc2ccccc2[nH]1)c1ccco1,10,6,3,0
O=C1/C(=C\c2cccs2)CC2CC1C/C(=C/c1cccs1)C2=O,/,/,/,6
CCOc1ccc(C(=O)Nc2ccc(NC(=O)c3ccco3)c(OC)c2)cc1[N+](=O)[O-],/,/,/,104*
CC1=NN(c2ccc(S(N)(=O)=O)cc2)C(=O)/C1=C\c1ccc2c(c1)OCO2,/,/,/,63*
O=C(NCc1ccc2c(c1)OCO2)c1cccc2c1C(=O)N(C1CCCCC1)C2,5,6,-29,1
CC(C1CC1)N(Cc1ccccc1)C(=O)c1ccc(F)cc1 (centres undefined),/,/,/,-12
COc1ccc(C(C)=O)cc1COC(=O)c1c(C)noc1C,8,24*,0,5
COc1cc(NC(=O)c2ccc3c(c2)C(=O)N(C2CCCCC2)C3=O)c(C(=O)O)cc1OC,/,/,/,103*
O=C(NCc1ccc2c(c1)OCO2)c1cccnc1,7,-7,6,1
COc1ccc(NS(=O)(=O)c2cc(C(=O)Nc3ccccc3C)ccc2C)cc1,/,/,/,-6
O=C(Nc1ccc2nc(SCc3ccc(F)cc3)sc2c1)c1ccccc1C(=O)N1CCCC1,/,/,/,8
CCOC(=O)C1CCCN(c2nc3ccccc3nc2C(C#N)C(=O)OCC)C1 (centres undefined),18,-1,14*,-7
O=C(CCOc1ccccc1)Nc1cccc([N+](=O)[O-])c1,/,/,/,92*
O=C(CSc1ncccn1)N/N=C/c1ccccc1O,/,/,/,-21
CCOC(=O)c1ccc(-c2ccc(C(=O)Nc3cccc(NC(=O)c4ccccc4C)c3)o2)cc1,/,/,/,1
O=C(NC(=S)Nc1cc([N+](=O)[O-])cc(Cl)c1O)c1cccnc1,/,/,/,103*
SMILES,HEK293 NFkB inh,JNK3 inh,MMP-13 inhibitor,HePTP inhibitor
S=C(S)N(CCN(Cc1cccs1)C(=S)S)Cc1cccs1,/,/,/,67*
O=C(c1ccc(N2CCN(C(=O)c3ccccc3Br)CC2)cc1)c1cccc(F)c1,/,/,/,102*
C=CCc1cccc2cc(C(=O)Nc3cccc(C(=O)O)c3)c(=O)oc12,/,/,/,90*
Cc1ccc(C(=O)N/C(=C/c2ccccc2F)C(=O)NN)cc1,/,/,/,2
O=C(/C=C/c1ccc([N+](=O)[O-])cc1)NCCSc1ccccn1,/,/,/,2
COc1ccc(NS(=O)(=O)c2ccc(Cl)c(C(=O)Nc3cccc(C(=O)O)c3)c2)cc1,/,/,/,-1
COc1ccc(/C=C/C(=O)Nc2ccc(C)cc2C)cc1OC,/,/,/,3
CCOc1cc(/C=C2\N=C(c3ccccc3)OC2=O)ccc1OCc1c(C)no[n+]1[O-],/,/,/,66*
CS(=O)(=O)N1CCN(c2ccccc2NC(=O)Cc2ccc(Cl)cc2)CC1,6,8,-2,-5
Cc1cc(N2C(=O)NC(=O)/C(=C\c3ccco3)C2=O)ccc1Br,/,/,/,80*
CCC1=NN2C(=N)/C(=C/c3ccc(OCc4ccc(Br)cc4)c(OC)c3)C(=O)N=C2S1,/,/,/,101*
COc1ccc(CC(=O)NCc2ccccc2)cc1S(=O)(=O)N1CCOCC1,3,5,3,12
Clc1ccccc1C=Nc1ccc(-c2nnc(-c3ccccc3)o2)cc1,/,/,/,-3
C=CCOc1ccc(/C=C/C(=O)c2ccc(Cl)cc2)cc1OC,/,/,/,5
Cc1nc(SCc2cccc(F)c2)[nH]c(=O)c1C#N,11,3,-10,9
CCOC(=O)c1ccc(N2NC(=O)/C(=C/c3ccc(C=O)cc3)C2=O)cc1,/,/,/,96*
O=c1c2c(nc3cc(-c4ccco4)[nH]n13)CCS2,/,/,/,100*
O=C1OC(c2ccccc2F)=N/C1=C\c1cccc2ccccc12,/,/,/,-4
CCOc1ccc(NC(=O)CN2CCN(CC(=O)Nc3ccc(C(=O)OC)cc3)CC2)cc1,14,3,1,5
COc1ccc(C(=O)OCCNC(=O)c2ccc[n+](C)c2)cc1,/,/,/,3
CN(c1ccccc1)S(=O)(=O)c1ccc(C(=O)Nc2nccs2)cc1,-2,-7,0,2
Cc1ccc(-c2cc3nc4c(c(=O)n3[nH]2)SCC4)cc1,/,/,/,5
Cn1c(C(=O)NCc2ccco2)cc2c(=O)[nH]c3ccccc3c21,14,47*,-22,-12
O=C1NC(=Nc2ccc(Br)cc2)S/C1=C\c1ccc([N+](=O)[O-])cc1,/,/,/,-4
Cc1ccc(NC(=O)CC2Nc3ccccc3NC2=O)cc1Cl (centres undefined),2,0,-26,-6
COc1nc(N)nc(N2CCOCC2)n1,18,4,15*,11
COc1cc(C(=O)N2CCN(c3cccc(C)c3C)CC2)cc(OC)c1OC,35,-1,1,6
O=C(/C=C/c1ccco1)/C=C/c1ccc(-c2ccc(Cl)c(Cl)c2)o1,/,/,/,102*
Fc1cc2nccnc2cc1N1CCSCC1,8,23*,4,2
Cc1cc(C(=O)NCc2ccco2)cs1,13,0,3,-3

# Assay outcomes: PubChem BioAssay, several laboratories
